Measurements from different studies.
Lines come from different studies, so protocols differ. pIC50: −log10 of the molar value.
Action: inhibitor
rep methyltransferase: Replicase polyprotein 1ab, methyltransferase (rep, Severe acute respiratory syndrome coronavirus 2, UniProt P0DTD1)
rep main protease: Replicase polyprotein 1ab, main protease (rep, Severe acute respiratory syndrome coronavirus 2, UniProt P0DTD1)
rep papain-like protease: Replicase polyprotein 1ab, papain-like protease (rep, Severe acute respiratory syndrome coronavirus 2, UniProt P0DTD1)

Compound	target	observed	technique	pH	setting	pIC50
CC(C)c1nnc(NC(=O)c2cccc(N3C(=O)c4ccccc4C3=O)c2)s1	rep methyltransferase	enzyme activity	–	–	–	4.45
COc1cc(Br)cc(C=NN2C(=O)c3ccccc3NC2c2cc(Br)cc(OC)c2O)c1O (centres unmarked)	rep main protease	enzyme activity in cells	–	–	–	< 4.40
COc1cc(C[C@@H](C)[C@@H](C)Cc2ccc(O)c(OC)c2)ccc1O	rep main protease	enzyme activity	FRET	–	–	5.39
O=c1oc2c(cc1O)oc(=O)c1cc(O)c(O)c(O)c12	rep methyltransferase	enzyme activity	–	–	–	4.62
COCCn1c2c([n+](Cc3cnccn3)c1C)C(=O)c1ccccc1C2=O	rep papain-like protease	enzyme activity	FRET	pH 7.5	–	4.70
N=C(N)NN=C1C=CC(=NNC(N)=S)C=C1	rep main protease	enzyme activity	–	–	–	5.03
CN(C)[C@@H]1C(O)=C(C(N)=O)C(=O)[C@@]2(O)C(O)=C3C(=O)c4c(O)cccc4[C@@](C)(O)[C@H]3[C@H](O)[C@@H]12	rep main protease	enzyme activity	luciferase	–	–	< 3.62
Cc1nocc1C(=O)N1Cc2ccccc2[C@@H](CNC(=O)c2cncc3ccc(F)cc23)C1	rep main protease	enzyme activity	–	–	–	4.25
Cc1nn(-c2ccc(Cl)cc2)c2c1C(c1ccc(Cl)c(Cl)c1)C(C#N)=C(N)O2 (centres unmarked)	rep main protease	enzyme activity	–	–	–	4.00
Cc1cccc2c3c(ccc12)C1=C(C(=O)C3=O)[C@@H](C)CO1	rep papain-like protease	enzyme activity	FRET	pH 7.5	–	4.48
CC(=O)[C@]1(O)Cc2c(O)c3c(c(O)c2[C@@H](O[C@H]2C[C@H](N)[C@H](O)[C@H](C)O2)C1)C(=O)c1ccccc1C3=O	rep methyltransferase	enzyme activity	–	–	–	4.41
Cc1c(O)cccc1C(=O)N[C@@H](CSc1ccccc1)[C@H](O)CN1C[C@H]2CCCC[C@H]2C[C@H]1C(=O)NC(C)(C)C	rep main protease	enzyme activity in cells	–	–	–	< 5.00
O=C(C1=C(O)C(=O)N(c2nc3ccc(F)cc3s2)C1c1cccc(F)c1)c1cccs1 (centres unmarked)	rep methyltransferase	enzyme activity	–	–	–	3.96
O=C1c2ccccc2NC(c2cc([N+](=O)[O-])ccc2O)N1N=Cc1cc([N+](=O)[O-])ccc1O (centres unmarked)	rep main protease	enzyme activity in cells	–	–	–	< 4.40
Cc1cccc(C)c1OCC(=O)N[C@@H](Cc1ccccc1)[C@@H](O)C[C@H](Cc1ccccc1)NC(=O)[C@H](C(C)C)N1CCCNC1=O	rep main protease	enzyme activity in cells	–	–	–	< 4.70
CN1CCN(C(=O)c2ccc(-c3ccc4c(C=O)c(O)ccc4c3)s2)CC1	rep main protease	enzyme activity	–	–	–	5.89
Oc1ccc(O)cc1	rep methyltransferase	enzyme activity	–	–	–	4.91
CN(CCCN1c2ccccc2CCc2ccccc21)CC(=O)c1ccc(Cl)cc1	rep main protease	enzyme activity	–	–	–	4.94

Compound	target	observed	technique	pH	setting	pIC50
[H]/N=C(\N/C(=N/[H])NCCCCCCNC(=N)NC(=N)Nc1ccc(Cl)cc1)Nc1ccc(Cl)cc1	rep methyltransferase	enzyme activity	–	–	–	4.36
C[C@H]1[C@H](OC(=O)CCC(=O)O)O[C@@H]2O[C@@]3(C)CC[C@H]4[C@H](C)CC[C@@H]1[C@@]24OO3	rep main protease	enzyme activity in cells	–	–	–	5.62
Cc1cc(/C=C/c2ccc3cc(N(C)C)ccc3[n+]2C)c(C)n1-c1ccccc1	rep methyltransferase	enzyme activity	–	–	–	4.36
CC[N+](C)(CC)CCC[n+]1c(-c2ccccc2)c2cc(N)ccc2c2ccc(N)cc21	rep main protease	enzyme activity	–	–	–	< 4.70
CCOc1nc2cccc(C(=O)O)c2n1Cc1ccc(-c2ccccc2-c2nnn[nH]2)cc1	rep main protease	enzyme activity in cells	–	–	–	< 4.22
Cc1ccc(-c2nc(N3CCN(C)CC3)s[n+]2-c2ccccc2)cc1	rep main protease	enzyme activity	–	–	–	6.27
C[S+]([O-])CCCCN=C=S (centres unmarked)	rep main protease	enzyme activity	–	–	–	5.26
COC(=O)N[C@H](C(=O)N[C@@H](Cc1ccccc1)[C@@H](O)CN(Cc1ccc(-c2ccccn2)cc1)NC(=O)[C@@H](NC(=O)OC)C(C)(C)C)C(C)(C)C	rep main protease	enzyme activity in cells	–	–	–	< 4.22
Cc1ccc2[nH]ncc2c1C(=O)NC[C@H]1Cc2ccccc2CN1C(=O)C[C@H](C)c1ccco1	rep main protease	enzyme activity	–	–	–	4.24
COc1cc(-c2ccc(/N=N/c3ccc4c(S(=O)(=O)O)cc(S(=O)(=O)O)c(N)c4c3O)c(OC)c2)ccc1/N=N/c1ccc2c(S(=O)(=O)O)cc(S(=O)(=O)O)c(N)c2c1O	rep main protease	enzyme activity	–	–	–	5.01
O=c1c2ccccc2[se]n1-c1cccc2cccnc12	rep main protease	enzyme activity	FRET	–	–	5.59
CC(C)C[C@H](NC(=O)OCc1ccccc1)C(=O)N(C)N(C#N)CCC(N)=O	rep main protease	enzyme activity	–	–	–	5.84
O=C(Cn1nnc2ccccc21)Nc1ccccc1N1CCc2sccc2C1	rep main protease	enzyme activity	–	–	–	< 4.00
COc1nc2ccc(Br)cc2cc1[C@@H](c1ccccc1)[C@@](O)(CCN(C)C)c1cccc2ccccc12	rep main protease	enzyme activity	–	–	–	5.12
CCCCCC/C=C\CCCCCCCCCc1cc(O)cc(O)c1	rep main protease	enzyme activity	–	–	with preincubation	< 4.00
Oc1cc(O)c2c(c1)O[C@H](c1ccc(O)c(O)c1)[C@H](O)C2	rep main protease	enzyme activity	–	–	–	7.30
N#CC(C(N)=O)=C1Oc2c(cc(O)cc2-c2ccc(Cl)c(Cl)c2)S1	rep methyltransferase	enzyme activity	–	–	–	4.35
